{"source": "paper PMC6445238", "about": "(Drug Design, Development and Therapy, 2019)", "key": {"Single ascending dose": {"assay": "Single ascending dose", "format": "in vivo, human", "procedure,_shortened": "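After a single oral dose, plasma was sampled predose and at 0.25–72 h, and urine was collected over 0–24 h. Samples were mixed with DMSO and a deuterated internal standard, extracted with methanol, diluted with 0.1% ammonium acetate, and run by UPLC-MS/MS using MRM at m/z 460.1→214.2. Analysis was non-compartmental: t1/2 = 0.693/λz, AUC by linear trapezoidal rule, BLQ values before Cmax set to zero.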"}, "[1]": {"assay": "MAD study, safety and tolerability", "format": "in vivo, human", "conditions": "young, N=6", "procedure,_shortened": "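MAD cohorts were 6 active and 2 placebo healthy males, dosed once daily for 7 days, confined day −1 to day 8, with follow-up on day 14. Safety was monitored by vital signs, clinical labs, 12-lead ECG, physical exams, and AEs reported by subjects or observed by investigators. AEs were coded with MedDRA 19.1. Counts are given as subjects with AEs, % of the safety population. Placebo subjects were pooled.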"}}, "data": [{"smiles": "Cc1nn(Cc2ccc(Br)cc2)c(C)c1NC(=O)CSc1ccccc1", "note": "[KM-819]", "values": [{"measurement": "variability (CV%) of AUCinf and Cmax", "setting": "Single ascending dose; SAD", "result": "up to 55%"}, {"measurement": "dose proportionality of plasma exposure (AUC and Cmax) after a single dose", "setting": "Single ascending dose; SAD, 10–400 mg", "result": "less than dose-proportional increase"}, {"measurement": "24-hour recovery in urine (percent of dose)", "setting": "Single ascending dose; SAD, all subjects", "result": "less than 1%"}, {"measurement": "AUCinf, geometric mean (CV%)", "setting": "Single ascending dose; single 10 mg, young", "result": "594.2 (24.4) ng·h/mL"}, {"measurement": "AUClast, geometric mean (CV%)", "setting": "Single ascending dose; single 10 mg, young", "result": "583.4 (24.5) ng·h/mL"}, {"measurement": "CL/F, geometric mean (CV%)", "setting": "Single ascending dose; single 10 mg, young", "result": "16,830 (24.4) mL/h"}, {"measurement": "Cmax, geometric mean (CV%)", "setting": "Single ascending dose; single 10 mg, young", "result": "244.1 (31.4) ng/mL"}, {"measurement": "Tmax, median (min–max)", "setting": "Single ascending dose; single 10 mg, young", "result": "1.50 (0.50–2.00) h"}, {"measurement": "t1/2, geometric mean (CV%)", "setting": "Single ascending dose; single 10 mg, young", "result": "1.786 (28.3) h"}, {"measurement": "tlag, median (min–max)", "setting": "Single ascending dose; single 10 mg, young", "result": "0.00 (0.00–0.25) h"}, {"measurement": "AUCinf, geometric mean (CV%)", "setting": "Single ascending dose; single 30 mg, young", "result": "1,731 (17.3) ng·h/mL"}, {"measurement": "AUClast, geometric mean (CV%)", "setting": "Single ascending dose; single 30 mg, young", "result": "1,705 (17.1) ng·h/mL"}, {"measurement": "CL/F, geometric mean (CV%)", "setting": "Single ascending dose; single 30 mg, young", "result": "17,340 (17.3) mL/h"}, {"measurement": "Cmax, geometric mean (CV%)", "setting": "Single ascending dose; single 30 mg, young", "result": "503.6 (28.0) ng/mL"}, {"measurement": "Tmax, median (min–max)", "setting": "Single ascending dose; single 30 mg, young", "result": "1.00 (0.50–2.00) h"}, {"measurement": "t1/2, geometric mean (CV%)", "setting": "Single ascending dose; single 30 mg, young", "result": "4.791 (25.0) h"}, {"measurement": "tlag, median (min–max)", "setting": "Single ascending dose; single 30 mg, young", "result": "0.00 (0.00–0.00) h"}, {"measurement": "AUCinf, geometric mean (CV%)", "setting": "Single ascending dose; single 100 mg, young", "result": "4,872 (30.8) ng·h/mL"}, {"measurement": "AUClast, geometric mean (CV%)", "setting": "Single ascending dose; single 100 mg, young", "result": "4,306 (31.1) ng·h/mL"}, {"measurement": "CL/F, geometric mean (CV%)", "setting": "Single ascending dose; single 100 mg, young", "result": "20,530 (30.8) mL/h"}, {"measurement": "Cmax, geometric mean (CV%)", "setting": "Single ascending dose; single 100 mg, young", "result": "1,152 (36.7) ng/mL"}, {"measurement": "Tmax, median (min–max)", "setting": "Single ascending dose; single 100 mg, young", "result": "2.00 (1.00–4.00) h"}, {"measurement": "t1/2, geometric mean (CV%)", "setting": "Single ascending dose; single 100 mg, young", "result": "9.159 (41.2) h"}, {"measurement": "tlag, median (min–max)", "setting": "Single ascending dose; single 100 mg, young", "result": "0.00 (0.00–0.00) h"}, {"measurement": "AUC higher in elderly than in young", "setting": "Single ascending dose; single 200 mg", "result": 49, "unit": "%"}, {"measurement": "Cmax, elderly compared with young", "setting": "Single ascending dose; single 200 mg", "result": "similar"}, {"measurement": "t1/2 higher in elderly than in young", "setting": "Single ascending dose; single 200 mg", "result": 17, "unit": "%"}, {"measurement": "AUCinf, geometric mean (CV%)", "setting": "Single ascending dose; single 200 mg, elderly", "result": "10,970 (9.8) ng·h/mL"}, {"measurement": "AUClast, geometric mean (CV%)", "setting": "Single ascending dose; single 200 mg, elderly", "result": "10,840 (10.3) ng·h/mL"}, {"measurement": "CL/F, geometric mean (CV%)", "setting": "Single ascending dose; single 200 mg, elderly", "result": "18,230 (9.8) mL/h"}, {"measurement": "Cmax, geometric mean (CV%)", "setting": "Single ascending dose; single 200 mg, elderly", "result": "1,766 (26.0) ng/mL"}, {"measurement": "Tmax, median (min–max)", "setting": "Single ascending dose; single 200 mg, elderly", "result": "2.00 (1.0–4.00) h"}, {"measurement": "t1/2, geometric mean (CV%)", "setting": "Single ascending dose; single 200 mg, elderly", "result": "10.55 (28.5) h"}, {"measurement": "tlag, median (min–max)", "setting": "Single ascending dose; single 200 mg, elderly", "result": "0.00 (0.00–0.00) h"}, {"measurement": "AUCinf, geometric mean (CV%)", "setting": "Single ascending dose; single 200 mg, young", "result": "7,338 (51.9) ng·h/mL"}, {"measurement": "AUClast, geometric mean (CV%)", "setting": "Single ascending dose; single 200 mg, young", "result": "7,637 (47.7) ng·h/mL"}, {"measurement": "CL/F, geometric mean (CV%)", "setting": "Single ascending dose; single 200 mg, young", "result": "27,260 (51.9) mL/h"}, {"measurement": "Cmax, geometric mean (CV%)", "setting": "Single ascending dose; single 200 mg, young", "result": "1,879 (55.3) ng/mL"}, {"measurement": "Tmax, median (min–max)", "setting": "Single ascending dose; single 200 mg, young", "result": "2.00 (1.00–4.00) h"}, {"measurement": "t1/2, geometric mean (CV%)", "setting": "Single ascending dose; single 200 mg, young", "result": "9.010 (71.6) h"}, {"measurement": "tlag, median (min–max)", "setting": "Single ascending dose; single 200 mg, young", "result": "0.00 (0.00–0.25) h"}, {"measurement": "AUCinf, geometric mean (CV%)", "setting": "Single ascending dose; single 400 mg, young", "result": "12,640 (36.1) ng·h/mL"}, {"measurement": "AUClast, geometric mean (CV%)", "setting": "Single ascending dose; single 400 mg, young", "result": "12,210 (33.3) ng·h/mL"}, {"measurement": "CL/F, geometric mean (CV%)", "setting": "Single ascending dose; single 400 mg, young", "result": "31,650 (36.1) mL/h"}, {"measurement": "Cmax, geometric mean (CV%)", "setting": "Single ascending dose; single 400 mg, young", "result": "2,767 (43.4) ng/mL"}, {"measurement": "Tmax, median (min–max)", "setting": "Single ascending dose; single 400 mg, young", "result": "4.00 (2.00–4.00) h"}, {"measurement": "t1/2, geometric mean (CV%)", "setting": "Single ascending dose; single 400 mg, young", "result": "8.527 (63.2) h"}, {"measurement": "tlag, median (min–max)", "setting": "Single ascending dose; single 400 mg, young", "result": "0.00 (0.00–0.00) h"}, {"measurement": "Abdominal discomfort, number of subjects (%)", "setting": "[1]; 30 mg QD 7 days", "result": 0}, {"measurement": "Abdominal pain, number of subjects (%)", "setting": "[1]; 30 mg QD 7 days", "result": 0}, {"measurement": "Anxiety, number of subjects (%)", "setting": "[1]; 30 mg QD 7 days", "result": 0}, {"measurement": "Back pain, number of subjects (%)", "setting": "[1]; 30 mg QD 7 days", "result": 0}, {"measurement": "Diarrhea, number of subjects (%)", "setting": "[1]; 30 mg QD 7 days", "result": 0}, {"measurement": "Dizziness, number of subjects (%)", "setting": "[1]; 30 mg QD 7 days", "result": "1 (16.7)"}, {"measurement": "Epistaxis, number of subjects (%)", "setting": "[1]; 30 mg QD 7 days", "result": 0}, {"measurement": "Erythema of eyelid, number of subjects (%)", "setting": "[1]; 30 mg QD 7 days", "result": 0}, {"measurement": "Erythema, number of subjects (%)", "setting": "[1]; 30 mg QD 7 days", "result": 0}, {"measurement": "Headache, number of subjects (%)", "setting": "[1]; 30 mg QD 7 days", "result": "2 (33.3)"}, {"measurement": "Hyperbilirubinemia, number of subjects (%)", "setting": "[1]; 30 mg QD 7 days", "result": 0}, {"measurement": "Hyperhidrosis, number of subjects (%)", "setting": "[1]; 30 mg QD 7 days", "result": 0}, {"measurement": "Hypoesthesia, number of subjects (%)", "setting": "[1]; 30 mg QD 7 days", "result": 0}, {"measurement": "Insomnia, number of subjects (%)", "setting": "[1]; 30 mg QD 7 days", "result": 0}, {"measurement": "Muscle hemorrhage, number of subjects (%)", "setting": "[1]; 30 mg QD 7 days", "result": 0}, {"measurement": "Musculoskeletal stiffness, number of subjects (%)", "setting": "[1]; 30 mg QD 7 days", "result": 0}, {"measurement": "Nausea, number of subjects (%)", "setting": "[1]; 30 mg QD 7 days", "result": "2 (33.3)"}, {"measurement": "Neck pain, number of subjects (%)", "setting": "[1]; 30 mg QD 7 days", "result": 0}, {"measurement": "Oropharyngeal pain, number of subjects (%)", "setting": "[1]; 30 mg QD 7 days", "result": 0}, {"measurement": "Subjects with any TEAEs, number of subjects (%)", "setting": "[1]; 30 mg QD 7 days", "result": "2 (33.3)"}, {"measurement": "Vomiting, number of subjects (%)", "setting": "[1]; 30 mg QD 7 days", "result": "2 (33.3)"}, {"measurement": "Abdominal discomfort, number of subjects (%)", "setting": "[1]; 100 mg QD 7 days", "result": 0}, {"measurement": "Abdominal pain, number of subjects (%)", "setting": "[1]; 100 mg QD 7 days", "result": 0}, {"measurement": "Anxiety, number of subjects (%)", "setting": "[1]; 100 mg QD 7 days", "result": 0}, {"measurement": "Back pain, number of subjects (%)", "setting": "[1]; 100 mg QD 7 days", "result": "2 (33.3)"}, {"measurement": "Diarrhea, number of subjects (%)", "setting": "[1]; 100 mg QD 7 days", "result": 0}, {"measurement": "Dizziness, number of subjects (%)", "setting": "[1]; 100 mg QD 7 days", "result": "1 (16.7)"}, {"measurement": "Epistaxis, number of subjects (%)", "setting": "[1]; 100 mg QD 7 days", "result": 0}, {"measurement": "Erythema of eyelid, number of subjects (%)", "setting": "[1]; 100 mg QD 7 days", "result": 0}, {"measurement": "Erythema, number of subjects (%)", "setting": "[1]; 100 mg QD 7 days", "result": 0}]}]}
